Tested on: U2OS
Assay: Multiplex assay against U2OS
Format: toxicity, cell-based
Settings: human
Summary of the method: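 Tubulin, mitochondrial-mass and membrane-permeability phenotypes are per cents of healthy-nucleus cells. Cells were gated by CellPathfinder machine learning into Hoechst high-intensity objects or normal cells, normal cells into healthy, pyknosed or fragmented nuclei, and pyknosed cells into mitotic or apoptotic. Before that, live cells stained at seeding with Hoechst33342, BioTracker Green Microtubule Cytoskeleton Dye, MitoTracker Red and Annexin V Alexa Fluor 680 were imaged on a CQ1 microscope at 37°C and 5% CO2 after compound addition.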

[1] = 12 h, 1 µM, compound concentration 1 uM, replicate 1
[2] = 12 h, 1 µM, compound concentration 1 uM, replicate 2
[3] = 12 h, 10 µM, compound concentration 10 uM, replicate 1
[4] = 12 h, 10 µM, compound concentration 10 uM, replicate 2
[5] = 24 h, 1 µM, compound concentration 1 uM, replicate 1
[6] = 24 h, 1 µM, compound concentration 1 uM, replicate 2
[7] = 24 h, 10 µM, compound concentration 10 uM, replicate 1
[8] = 24 h, 10 µM, compound concentration 10 uM, replicate 2
[9] = 48 h, 1 µM, compound concentration 1 uM, replicate 1
[10] = 48 h, 1 µM, compound concentration 1 uM, replicate 2
[11] = 48 h, 10 µM, compound concentration 10 uM, replicate 1
[12] = 48 h, 10 µM, compound concentration 10 uM, replicate 2

CN1CCN(c2ccc(Nc3c4ccccc4nc4ccccc34)cc2)CC1.Cl.Cl.O
Population Apoptotic (%) [1]: 100% | Population Fragmented Nuclei (%) [1]: 25% | Population Healthy Nuclei (%) [1]: 65% | Population Hoechst High Intensity Objects (%) [1]: 0% | Population Membrane Permeable-Phenotype (%) [1]: 19% | Population Mitochondria Different-Phenotype (%) [1]: 7% | Population Mitotic Cells (%) [1]: 0% | Population Normal (%) [1]: 99% | Population Pyknosed Nuclei (%) [1]: 8% | Population Tubulin-Different-Phenotype (%) [1]: 17% | Total Cell Count [1]: 193 | Population Apoptotic (%) [2]: 87% | Population Fragmented Nuclei (%) [2]: 23% | Population Healthy Nuclei (%) [2]: 69% | Population Membrane Permeable-Phenotype (%) [2]: 14% | Population Mitochondria Different-Phenotype (%) [2]: 13% | Population Mitotic Cells (%) [2]: 12% | Population Normal (%) [2]: 100% | Population Pyknosed Nuclei (%) [2]: 7% | Population Tubulin-Different-Phenotype (%) [2]: 13% | Total Cell Count [2]: 107 | Population Apoptotic (%) [3]: 93% | Population Fragmented Nuclei (%) [3]: 54% | Population Healthy Nuclei (%) [3]: 38% | Population Hoechst High Intensity Objects (%) [3]: 0% | Population Membrane Permeable-Phenotype (%) [3]: 65% | Population Mitochondria Different-Phenotype (%) [3]: 95% | Population Mitotic Cells (%) [3]: 6% | Population Normal (%) [3]: 99% | Population Pyknosed Nuclei (%) [3]: 7% | Population Tubulin-Different-Phenotype (%) [3]: 82% | Total Cell Count [3]: 213 | Population Apoptotic (%) [4]: 100% | Population Fragmented Nuclei (%) [4]: 62% | Population Healthy Nuclei (%) [4]: 31% | Population Hoechst High Intensity Objects (%) [4]: 2% | Population Membrane Permeable-Phenotype (%) [4]: 70% | Population Mitochondria Different-Phenotype (%) [4]: 100% | Population Mitotic Cells (%) [4]: 0% | Population Normal (%) [4]: 97% | Population Pyknosed Nuclei (%) [4]: 6% | Population Tubulin-Different-Phenotype (%) [4]: 85% | Total Cell Count [4]: 132 | Population Apoptotic (%) [5]: 92% | Population Fragmented Nuclei (%) [5]: 28% | Population Healthy Nuclei (%) [5]: 64% | Population Hoechst High Intensity Objects (%) [5]: 1% | Population Membrane Permeable-Phenotype (%) [5]: 10% | Population Mitochondria Different-Phenotype (%) [5]: 6% | Population Mitotic Cells (%) [5]: 7% | Population Normal (%) [5]: 98% | Population Pyknosed Nuclei (%) [5]: 6% | Population Tubulin-Different-Phenotype (%) [5]: 7% | Total Cell Count [5]: 200 | Population Apoptotic (%) [6]: 100% | Population Fragmented Nuclei (%) [6]: 29% | Population Healthy Nuclei (%) [6]: 60% | Population Hoechst High Intensity Objects (%) [6]: 4% | Population Membrane Permeable-Phenotype (%) [6]: 5% | Population Mitochondria Different-Phenotype (%) [6]: 12% | Population Mitotic Cells (%) [6]: 0% | Population Normal (%) [6]: 95% | Population Pyknosed Nuclei (%) [6]: 10% | Population Tubulin-Different-Phenotype (%) [6]: 6% | Total Cell Count [6]: 124 | Population Apoptotic (%) [7]: 100% | Population Fragmented Nuclei (%) [7]: 46% | Population Healthy Nuclei (%) [7]: 42% | Population Hoechst High Intensity Objects (%) [7]: 4% | Population Membrane Permeable-Phenotype (%) [7]: 85% | Population Mitochondria Different-Phenotype (%) [7]: 96% | Population Mitotic Cells (%) [7]: 0% | Population Normal (%) [7]: 95% | Population Pyknosed Nuclei (%) [7]: 11% | Population Tubulin-Different-Phenotype (%) [7]: 90% | Total Cell Count [7]: 205 | Population Apoptotic (%) [8]: 90% | Population Fragmented Nuclei (%) [8]: 69% | Population Healthy Nuclei (%) [8]: 23% | Population Hoechst High Intensity Objects (%) [8]: 10% | Population Membrane Permeable-Phenotype (%) [8]: 96% | Population Mitochondria Different-Phenotype (%) [8]: 100% | Population Mitotic Cells (%) [8]: 10% | Population Normal (%) [8]: 89% | Population Pyknosed Nuclei (%) [8]: 7% | Population Tubulin-Different-Phenotype (%) [8]: 100% | Total Cell Count [8]: 148 | Population Apoptotic (%) [9]: 87% | Population Fragmented Nuclei (%) [9]: 36% | Population Healthy Nuclei (%) [9]: 52% | Population Hoechst High Intensity Objects (%) [9]: 4% | Population Membrane Permeable-Phenotype (%) [9]: 6% | Population Mitochondria Different-Phenotype (%) [9]: 4% | Population Mitotic Cells (%) [9]: 12% | Population Normal (%) [9]: 95% | Population Pyknosed Nuclei (%) [9]: 10% | Population Tubulin-Different-Phenotype (%) [9]: 3% | Total Cell Count [9]: 231 | Population Apoptotic (%) [10]: 100% | Population Fragmented Nuclei (%) [10]: 40% | Population Healthy Nuclei (%) [10]: 47% | Population Hoechst High Intensity Objects (%) [10]: 5% | Population Membrane Permeable-Phenotype (%) [10]: 19% | Population Mitochondria Different-Phenotype (%) [10]: 7% | Population Mitotic Cells (%) [10]: 0% | Population Normal (%) [10]: 94% | Population Pyknosed Nuclei (%) [10]: 12% | Population Tubulin-Different-Phenotype (%) [10]: 9% | Total Cell Count [10]: 147 | Population Apoptotic (%) [11]: 96% | Population Fragmented Nuclei (%) [11]: 53% | Population Healthy Nuclei (%) [11]: 30% | Population Hoechst High Intensity Objects (%) [11]: 18% | Population Membrane Permeable-Phenotype (%) [11]: 91% | Population Mitochondria Different-Phenotype (%) [11]: 90% | Population Mitotic Cells (%) [11]: 3% | Population Normal (%) [11]: 81% | Population Pyknosed Nuclei (%) [11]: 15% | Population Tubulin-Different-Phenotype (%) [11]: 93% | Total Cell Count [11]: 243 | Population Apoptotic (%) [12]: 100% | Population Fragmented Nuclei (%) [12]: 76% | Population Healthy Nuclei (%) [12]: 19% | Population Hoechst High Intensity Objects (%) [12]: 15% | Population Membrane Permeable-Phenotype (%) [12]: 100% | Population Mitochondria Different-Phenotype (%) [12]: 96% | Population Mitotic Cells (%) [12]: 0% | Population Normal (%) [12]: 84% | Population Pyknosed Nuclei (%) [12]: 4% | Population Tubulin-Different-Phenotype (%) [12]: 100% | Total Cell Count [12]: 173

— ChEMBL document CHEMBL5058577, “EUbOPEN Chemogenomics Library 2 (Multiplex)” (2022)
